Measurements as given in ChEMBL document CHEMBL4364306, “Structure-activity relationships of thiazole and benzothiazole derivatives as selective cannabinoid CB2 agonists with in vivo anti-inflammatory properties” (Eur J Med Chem, 2019).
pEC50: −log10 of the molar value. The source made the active and inactive calls. No cut-off for these calls is given here.

Experiments:
Cannabinoid receptor 2 [1] = target: T1, Cannabinoid receptor 2 (Homo sapiens, UniProt P34972); experiment: Agonist activity at recombinant human CB2R expressed in CHOK1 cells assessed as inhibition of NKH477-stimulated intracellular cAMP levels after 30 mins by chemiluminescent detection based cAMP Hunter assay; format: functional, cell-based
T1 sequence (P34972 whole entry, the tested form may be a part): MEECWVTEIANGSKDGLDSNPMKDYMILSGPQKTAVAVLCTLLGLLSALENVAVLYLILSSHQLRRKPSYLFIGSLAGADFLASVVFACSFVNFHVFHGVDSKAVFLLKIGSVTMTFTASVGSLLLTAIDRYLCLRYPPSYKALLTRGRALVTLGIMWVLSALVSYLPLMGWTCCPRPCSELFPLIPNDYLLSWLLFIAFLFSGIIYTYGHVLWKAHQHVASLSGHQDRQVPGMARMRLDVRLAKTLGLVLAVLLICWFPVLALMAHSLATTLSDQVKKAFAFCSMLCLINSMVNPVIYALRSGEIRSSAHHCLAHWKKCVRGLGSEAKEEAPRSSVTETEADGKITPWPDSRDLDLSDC
Method in brief: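 CHO-K1 cells overexpressing human CB2R, plated 30,000 cells/well, overnight 37 °C, 5% CO2. Compound dose-responses incubated 30 min at 37 °C with NKH-477 (25 µM) to stimulate adenylate cyclase. Enzyme fragment complementation chemiluminescence read. Normalised to NKH-477 alone as 100%; mean ± SEM of three independent experiments in triplicate.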

Cannabinoid receptor 2 [2] = target: T1, Cannabinoid receptor 2; experiment: Antagonist activity at N-terminal Flag epitope tagged CB2 (unknown origin) expressed in HTLA cells assessed as decrease in CP55940-induced beta-arrestin recruitment pretreated with non-selective cannabinoid receptor agonist CP55940 for 30 mins and measured after 20 mins by Tango assay; format: cell-based
Cannabinoid receptor 2 [3] = target: T1, Cannabinoid receptor 2; experiment: Agonist activity at N-terminal Flag epitope tagged CB2 (unknown origin) expressed in HTLA cells assessed as increase of beta-arrestin recruitment by Tango assay; format: cell-based
Method in brief: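 β-arrestin Tango assay: HTLA cells transfected overnight with GPCR tango constructs, plated at 15,000 cells/well in DMEM with 1% dFBS, recovered ≥6 h. Drugs in Tango buffer (20 mM HEPES, 1x HBSS, pH 7.40) added overnight, full concentration-response (maximum 30 µM). BrightGlo reagent, 20 min room temperature in dark, luminescence read.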

Cannabinoid receptor 1 [4] = target: T2, Cannabinoid receptor 1 (Homo sapiens, UniProt P21554); experiment: Agonist activity at N-terminal Flag epitope tagged CB1 (unknown origin) expressed in HTLA cells assessed as increase of beta-arrestin recruitment by Tango assay; format: cell-based
T2 sequence (P21554 whole entry): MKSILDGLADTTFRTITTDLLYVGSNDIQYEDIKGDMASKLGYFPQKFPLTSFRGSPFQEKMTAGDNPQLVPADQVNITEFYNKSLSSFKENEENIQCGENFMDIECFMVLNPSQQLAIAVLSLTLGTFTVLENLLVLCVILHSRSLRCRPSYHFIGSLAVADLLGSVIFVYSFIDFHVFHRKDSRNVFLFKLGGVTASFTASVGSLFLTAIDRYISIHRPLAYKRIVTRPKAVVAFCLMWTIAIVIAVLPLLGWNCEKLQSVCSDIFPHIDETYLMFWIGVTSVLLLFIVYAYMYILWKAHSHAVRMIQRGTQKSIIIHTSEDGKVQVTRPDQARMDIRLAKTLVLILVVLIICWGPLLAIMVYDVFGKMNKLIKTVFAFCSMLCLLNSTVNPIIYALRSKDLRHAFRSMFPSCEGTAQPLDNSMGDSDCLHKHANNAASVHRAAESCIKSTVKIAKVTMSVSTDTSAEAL
Method in brief: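 HTLA cells transfected overnight with GPCR Tango constructs, plated at 15,000 cells/well in DMEM with 1% dFBS and allowed to recover at least 6 h. Compounds in Tango buffer (20 mM HEPES, 1x HBSS, pH 7.40) added overnight, full concentration-response up to 30 µM against CP-55,940 as reference agonist. BrightGlo reagent added for 20 min at room temperature in the dark, then luminescence read.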

Homo sapiens = organism: Homo sapiens; experiment: Selectivity index, ratio of Ki for recombinant human CB1R expressed in HEK293 cell membranes to Ki for recombinant human CB2R expressed in HEK293 cell membranes; format: cell-based
Cannabinoid receptor 1 [5] = target: T2, Cannabinoid receptor 1; experiment: Displacement of [3H]CP55940 from recombinant human CB1R expressed in HEK293 cell membranes at 10 uM incubated for 90 mins relative to control
Cannabinoid receptor 2 [6] = target: T1, Cannabinoid receptor 2; experiment: Displacement of [3H]CP55940 from recombinant human CB2R expressed in HEK293 cell membranes at 10 uM incubated for 90 mins relative to control
Cannabinoid receptor 1 [7] = target: T2, Cannabinoid receptor 1; experiment: Antagonist activity at N-terminal Flag epitope tagged CB1 (unknown origin) expressed in HTLA cells assessed as decrease in CP55940-induced beta-arrestin recruitment pretreated with non-selective cannabinoid receptor agonist CP55940 for 30 mins and measured after 20 mins by Tango assay; format: cell-based

| Compound | pEC50 (Cannabinoid receptor 2 [1]) | pEC50 (Cannabinoid receptor 2 [2]) | pEC50 (Cannabinoid receptor 2 [3]) | pEC50 (Cannabinoid receptor 1 [4]) | Ratio Ki (Homo sapiens) | Activity (Cannabinoid receptor 1 [5]) | Activity (Cannabinoid receptor 2 [6]) | pEC50 (Cannabinoid receptor 1 [7]) |
| --- | --- | --- | --- | --- | --- | --- | --- | --- |
| CCCCCn1/c(=N/C(=O)c2cccc3ccccc23)sc2ccccc21 | 7.17 | < 4.52 | 7.89 | 6.90 | 22.2 | Active | Active | < 4.52 |
| Cc1nc(-c2ccccc2)sc1C(=O)NC12CC3CC(CC(C3)C1)C2 |  | < 4.52 | < 4.52 | < 4.52 | > 22 | Active | Active | < 4.52 |
| Cc1nc(-c2ccccc2)sc1C(=O)NC1CC1 |  | < 4.52 | < 4.52 | < 4.52 |  | Active | Active | < 4.52 |
| CCCCCn1/c(=N/C(=O)c2ccc(C(F)(F)F)cc2)sc2ccccc21 |  | < 4.52 | 5.60 | < 4.52 | 393 | Active | Active | < 4.52 |
| Cc1nc(C)c(C(=O)NC23CC4CC(CC(C4)C2)C3)s1 |  | < 4.52 | < 4.52 | < 4.52 | > 6 | Active | Active | < 4.52 |
| O=C(Nc1nc2ccccc2s1)c1cccc(C(F)(F)F)c1 |  | < 4.52 | < 4.52 | < 4.52 |  | Active | Active | < 4.52 |
| O=C(NCc1ccccc1Cl)c1nc2ccccc2s1 |  | < 4.52 | 5.48 | < 4.52 | > 9 | Active | Active | < 4.52 |
| Cc1nc(-c2ccccc2)sc1C(=O)NCc1ccccc1F |  | < 4.52 | < 4.52 | < 4.52 |  | Active | Active | < 4.52 |
| Cc1nc(-c2ccccc2)sc1C(=O)NCC1CCCCC1 |  | < 4.52 | < 4.52 | < 4.52 |  | Active | Active | < 4.52 |
| Cc1nc(-c2ccccc2)sc1C(=O)NC1CCCCC1 |  | < 4.52 | < 4.52 | < 4.52 |  | Active | Active | < 4.52 |
| O=C(NCc1ccccc1)c1nc2ccccc2s1 |  | < 4.52 | < 4.52 | < 4.52 |  | Active | Active | < 4.52 |
| O=C(Nc1ccc2ccccc2c1)c1nc2ccccc2s1 |  | < 4.52 | < 4.52 | < 4.52 |  | Active | Active | < 4.52 |
| CCCCCCNC(=O)c1sc(-c2ccccc2)nc1C |  | < 4.52 | < 4.52 | < 4.52 |  | Active | Active | < 4.52 |
| Cc1nc(C)c(C(=O)NC2CCCc3ccccc32)s1 (configuration not stated) |  | 6.36 | < 4.52 | < 4.52 |  | Active | Active | 5.93 |
| Cc1ccc(Cn2nc(C(=O)N[C@@H]3C(C)(C)[C@@H]4CC[C@@]3(C)C4)cc2-c2ccc(Cl)c(C)c2)cc1 |  |  |  |  |  | Active |  |  |
| O=C(Nc1cccc2ccccc12)c1nc2ccccc2s1 |  | < 4.52 | < 4.52 | < 4.52 |  | Active | Active | < 4.52 |
